Compounds with a hit are over-represented: about 2.5% of the library has one in this group of screens.
m5-HT2A agonist: activates the mouse 5-HT2A serotonin receptor; P35363; CHO-K1 mHTR2A beta-arrestin complementation, luminescence; percent of 30 µM serotonin response; activation, % at 7.6 µM; actives 0.66% (n = 360,000); AID 624169;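 active = activation above a run cutoff, the mean activation of all tested compounds plus 3 SD, cut at about 14% in these data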;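 note: 0% = plate median of compound wells and 100% = 30 µM serotonin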
Target sequence (P35363 whole entry, looked up): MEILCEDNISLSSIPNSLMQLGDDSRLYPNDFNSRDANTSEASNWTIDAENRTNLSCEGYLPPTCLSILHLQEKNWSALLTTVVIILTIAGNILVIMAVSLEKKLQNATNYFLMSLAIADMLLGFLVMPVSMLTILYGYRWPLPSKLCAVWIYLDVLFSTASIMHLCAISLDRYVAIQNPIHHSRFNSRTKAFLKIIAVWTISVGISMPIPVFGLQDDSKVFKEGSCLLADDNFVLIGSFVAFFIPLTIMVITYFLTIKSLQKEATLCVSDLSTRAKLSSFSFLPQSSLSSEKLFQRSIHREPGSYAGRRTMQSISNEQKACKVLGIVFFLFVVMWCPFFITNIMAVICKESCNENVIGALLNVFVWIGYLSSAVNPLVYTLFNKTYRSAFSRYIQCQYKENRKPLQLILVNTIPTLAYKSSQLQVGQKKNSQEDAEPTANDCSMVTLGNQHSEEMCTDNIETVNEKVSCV
VIM-2 inh: inhibitors of Pseudomonas aeruginosa VIM-2 metallo-beta-lactamase; purified VIM-2, nitrocefin hydrolysis, epi-absorbance fluorescence; actives 0.89% (n = 290,000); inhibition, % at 5.6 µM;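 active = inhibition above the mean of all tested compounds plus 3 SD, cutoff set per screening run, cut at about 7.5% in these data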;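 note: red hydrolysis product quenches plate fluorescence so inhibitors raise well fluorescence; 0% = enzyme with DMSO and 100% = DMSO without enzyme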
IMP-1 inh-1: inhibitors of Pseudomonas aeruginosa IMP-1 metallo-beta-lactamase. purified IMP-1, nitrocefin hydrolysis, epi-absorbance fluorescence. inhibition, % at 5.6 µM. actives 0.45% (n = 290,000). AID 1556;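 active = inhibition above the mean plus 3 SD of all compounds in the same screening run, cut at about 4.5% in these data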;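 note: 0% = IMP-1 with DMSO and 100% = DMSO wells lacking enzyme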
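Assay system: purified recombinant IMP-1 beta-lactamase. Input: IMP-1 0.2 nM before substrate addition. Buffer or medium: Zinc- and detergent-supplemented HEPES buffer, pH 7.1. Schedule: 25 °C, 15 min preincubation, 25 min reaction. Signal: Epi-absorbance fluorescence, 480 nm excitation, 530 nm emission. Evaluation: percent inhibition from optical density relative to buffer-blank wells.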
dFosB act: activators of mouse delta FosB homodimer; actives 0.99% (n = 340,000); P13346; AID 493131; activation, % at 25 µM; purified delta FosB, TAMRA-CDK5 oligo fluorescence polarization; percent of positive-control signal above neutral wells;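 active = mean activation above about 17%, with every replicate also reaching it, limit read from the data, passing the limit was not always enough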
IMP-1 inh-2: IMP-1 inhibition, counter-screen for VIM-2 inhibitors; shares compounds with VIM-2 inh; purified IMP-1, nitrocefin hydrolysis, epi-absorbance fluorescence; inhibition, % at 5.6 µM; 1,300 tested, under 10 active; call rule not given here;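 note: 0% = enzyme with vehicle and 100% = vehicle without enzyme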
VIM-2 FRET ctr: inhibits VIM-2 in FRET assay to exclude epi-absorbance artifacts | shares compounds with VIM-2 inh | purified VIM-2, CCF2 FRET substrate hydrolysis | inhibition, % at 5.6 µM | actives 23% (n = 1,300) | AID 1857;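 active = inhibition above the mean of all tested compounds plus 3 SD, cut at about 19% in these data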;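 note: 0% = VIM-2 plus DMSO and 100% = no enzyme wells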
TEM-1 inh: TEM-1 inhibition, counter-screen for VIM-2 inhibitors | actives 3% (n = 1,300) | Purified TEM-1, nitrocefin hydrolysis, epi-absorbance fluorescence | inhibition, % at 5.6 µM | shares compounds with VIM-2 inh;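 active = inhibition above that campaign's mean inhibition plus 3 SD, cut at about 0.46% in these data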;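 note: 0% = TEM-1 with DMSO and 100% = TEM-1 with 100 µM potassium clavulanate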
VIM-2 inh conf: confirmation of P. aeruginosa VIM-2 metallo-beta-lactamase inhibitors; inhibition, % at 5.6 µM; shares compounds with VIM-2 inh; purified VIM-2, nitrocefin hydrolysis, epi-absorbance; actives 96% (n = 1,300);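 active = inhibition of the VIM-2 beta-lactamase enzyme above about 11% from the earlier first-round screen, limit read from the data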;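 note: 0% = VIM-2 with DMSO and 100% = buffer wells without enzyme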
Numbers without * were called inactive; nt = not tested or not shown.

SMILES	m5-HT2A agonist	VIM-2 inh	IMP-1 inh-1	dFosB act	IMP-1 inh-2	VIM-2 FRET ctr	TEM-1 inh	VIM-2 inh conf
Cc1ccc([C@@H]2CC(=O)[C@@H]3CN(S(=O)(=O)c4ccc(C)cc4)[C@H](c4ccccc4)C[C@@H]3N2S(=O)(=O)c2ccc(C)cc2)cc1	-10	nt	nt	nt	nt	nt	nt	nt
Cc1ccccc1Nc1nc(N)nc(CSc2nc3ccccc3s2)n1	3	-3	-3	0	nt	nt	nt	nt
Cc1sc2ncnc(NCCc3ccc(S(N)(=O)=O)cc3)c2c1C	-4	19*	-6	-4	-3	-5	-7	16*
CCOc1ccc(-n2c(=O)c3c(C)c(C)sc3n(CC(=O)NCc3ccco3)c2=O)cc1	1	-3	-4	8	nt	nt	nt	nt
NC(=O)N=Nc1c2[nH]c3ccccc3nc-2c2ccccc12	8	21*	-3	-5	0	-3	-3	38*
Cc1ccc(C)c(OCC(=O)NCCNC(=O)COc2cc(C)ccc2C)c1	-5	-4	-2	-7	nt	nt	nt	nt
O=C(NCCc1ccccc1)C1Cc2c(-c3ccccc3Oc3ccccc3)ccnc2O1 (stereo not drawn)	-4	nt	nt	nt	nt	nt	nt	nt
COc1ccc(-c2csc(C(C)(O)c3cccnc3)n2)cn1 (stereo not drawn)	3	nt	nt	nt	nt	nt	nt	nt
CCOC(=O)C1CCN(S(=O)(=O)c2ccc3[nH]c(=O)c(=O)[nH]c3c2)CC1	3	-2	-1	-6	nt	nt	nt	nt
Cn1c(-c2sccc2OCc2ccccc2)n[nH]c1=S	0	35*	-2	-3	-2	72*	-7	54*
O=C(NCc1cccc(Cl)c1)c1cccc(OC2CCN(C(=O)C3CC3)CC2)c1	2	25*	-2	-5	-2	-3	-2	4
Cn1nc(-c2ccc(OCC(N)=O)cc2)c2ccccc2c1=O	4	13*	-4	-12	-2	0	-5	30*
CCc1n[nH]c(=S)n1/N=C/c1ccc(NC(C)=O)cc1	3	23*	-3	-2	-4	61*	-7	46*
CCN(CC)c1nc(Oc2ccc(C(=O)NN)cc2)nc(Oc2ccc(C(=O)NN)cc2)n1	-3	70*	-3	2	-4	8	-7	82*
Cc1c(Cl)c(-c2n[nH]c(=S)n2-c2ccccc2)nn1C	7	19*	-5	6	-3	44*	-8	27*
Cc1c(OCC(=O)NCCCN2CCOCC2)ccc2c1oc(=O)c1ccccc12	6	26*	-2	-45	-1	1	-4	38*
COc1ccc(-c2c[n+]3c4n2CCCCC4=C(c2ccc(Br)cc2)C3)cc1	2	14*	-4	-5	-1	-5	2.5*	13*
COc1ccc(Cc2nc3c4c(ncn3n2)Oc2ccc3ccccc3c2C4c2ccc(OC)c(OC)c2)cc1 (stereo not drawn)	6	-2	-1	10	nt	nt	nt	nt
O=C(NN=Cc1ccc([N+](=O)[O-])cc1)c1ccncc1	0	nt	nt	-11	nt	nt	nt	nt
Oc1cccc(/C=N/Nc2nn3cnnc3c3ccccc23)c1	-5	16*	-4	-33	-4	0	-5	37*
Cn1c(N)c(C(=O)COC(=O)Cc2ccc(Cl)cc2Cl)c(=O)n(C)c1=O	-8	nt	nt	-8	nt	nt	nt	nt
CCN1CCN(c2ccc(NC(=O)COc3ccccc3Cl)cc2)CC1	-10	14*	-2	1	-3	-1	-8	31*
Cc1n[nH]c(C)c1CCCCOc1ccc([N+](=O)[O-])cc1	-2	20*	-2	-5	-3	47*	-7	30*
Brc1cccc(CN2CCCCCCC2)c1	1	2	-3	6	nt	nt	nt	nt
O=C(N/N=C/c1ccsc1)c1ccc2ccccc2n1	-2	-4	-4	-5	nt	nt	nt	nt
COc1cc(C(=O)N/N=C/c2coc3ccccc3c2=O)cc(OC)c1OC	4	18*	4	-11	2	31*	-5	19*
O=C(COc1ccc2c(c1)oc(=O)c1ccccc12)NCCCN1CCOCC1	-6	20*	-2	-38	-3	3	-8	33*
COc1ccc(C(=O)NC(C)c2ccc(-n3ccnc3)cc2)c(OC)c1 (stereo not drawn)	-2	22*	-3	-8	-5	-7	-8	34*
